Assay results collected from several papers.
Compare with care: the assays were run in different laboratories.
PRPF4B: Serine/threonine-protein kinase PRP4 homolog (PRPF4B, Homo sapiens, UniProt Q13523)

SMILES	target	assay	setting	quantity	result
Cn1cc(-c2cccc(N3CCc4c(sc5c4CC(C)(C)C5)C3=O)c2CO)cc(Nc2ccncn2)c1=O	Serine/threonine-protein kinase mTOR (MTOR, Homo sapiens, UniProt P42345)	enzyme activity, inhibitor	1 µM	inhibition	-4%
COc1ncccc1-c1cnn2ccc(N3CCN(C(=O)OC(C)C)CC3)nc12	PRPF4B	binding, competition with immobilised ligand	1 µM	remaining binding	28%
Nc1ccc(-c2nsc(=O)o2)cc1	Proteasome Macropain subunit MB1 (PSMB5, Homo sapiens, UniProt P28074)	enzyme activity, inhibitor		kinact/KI	8.6 M⁻¹ s⁻¹
Cn1cc(-c2cc(F)cc(N3CCn4c(cc5c4CCCC5)C3=O)c2CO)cc(Nc2ccc(N3CCN(C4COC4)CC3)cn2)c1=O	PAS domain-containing serine/threonine-protein kinase (PASK, Homo sapiens, UniProt Q96RG2)	enzyme activity, inhibitor	0.1 µM	inhibition	-1%
Nc1ncc(-c2nc(N3CCOCC3)nc(N3CCOCC3)n2)c(C(F)F)n1	Microtubule-associated serine/threonine-protein kinase 1 (MAST1, Homo sapiens, UniProt Q9Y2H9)	binding, competition with immobilised ligand	10 µM	remaining binding	90%
Brc1cc2c(N3CCNCC3)nccn2c1	Beta-secretase 1 (BACE1, Homo sapiens, UniProt P56817)	thermal stability, DSF	2.1 mM, pH 5.4	ΔTm	-0.27 °C
COc1ccc(S(=O)(=O)N2CCCCC2)cc1C	Vasopressin V2 receptor (AVPR2, Homo sapiens, UniProt P30518)	ligand displacement, radioligand	10 µM	inhibition	< 30%
O=C(Nc1cccnn1)N1CCN([C@@H]2CCOc3cc(C(F)(F)F)ccc32)CC1	Melanocortin receptor 3 (MC3R, Homo sapiens, UniProt P41968)	cell-free assay	20 µM	inhibition	13%
Cc1nn(C)cc1-c1nc2c(N3CCN(Cc4ccc(Cl)cc4)CC3)c(Cl)cnc2[nH]1	Serine/threonine-protein kinase Nek5 (NEK5, Homo sapiens, UniProt Q6P3R8)	binding, competition with immobilised ligand	1 µM	remaining binding	23%
C#Cc1n[nH]c2c(-c3cn(C(C)c4ccccn4)c(=O)[nH]c3=O)cc(F)cc12 (stereo not drawn)	Epidermal growth factor receptor (EGFR, Homo sapiens, UniProt P00533, L858R/T790M)	enzyme activity, inhibitor	1 µM	inhibition	-1.7%
COc1cc(Cl)c(C(=O)N[C@@H](CN[C@H]2CC[C@@H](N)CC2)Cc2ccc(C#N)cc2)cc1-c1ccc(CN[C@H](C)c2ccc(C)cc2)o1	PRPF4B	enzyme activity, inhibitor	1 µM	remaining activity	90%
CCN(CC)CCCC[C@H](NC(=O)[C@H](CC(C)C)NC(=O)[C@H](C)NC(=O)[C@H](Cc1ccccc1)NC(=O)c1ccc(C(C)(C)C)cc1)C(=O)N[C@@H](CO)C(=O)OC	SWI/SNF-related matrix-associated actin-dependent regulator of chromatin subfamily A member 2 (SMARCA2, Homo sapiens, UniProt P51531)	thermal stability, DSF	25 µM	ΔTm	0.14 °C
